Tests used:
Format in all cases: functional
Bacillus subtilis [1] = assay: Antibacterial activity against Bacillus subtilis after 12 hrs relative to vancomycin
Outline: (§1)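 Paper disk diffusion: 0.1 mg sample loaded per disk, incubated on bouillon culture medium at 37 °C. Inhibition zone diameter measured after 12 h. Activity expressed relative to a vancomycin standard disk (0.1 mg).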

Staphylococcus aureus [2] = assay: Antibacterial activity against Staphylococcus aureus after 12 hrs relative to vancomycin; outline: as §1
Bacillus subtilis [3] = assay: Antibacterial activity against Bacillus subtilis after 12 hrs
Outline: (§2)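 Paper disk diffusion: 0.1 mg sample loaded per disk, incubated in bouillon culture medium at 37 °C for 12 h, then inhibition zone diameter measured. Activity expressed relative to vancomycin standard (0.1 mg per disk).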

Staphylococcus aureus [4] = assay: Antibacterial activity against Staphylococcus aureus after 12 hrs; outline: as §2

Compound | Activity (Bacillus subtilis [1]) | Activity (Staphylococcus aureus [2]) | inhibition zone (IZ) (Bacillus subtilis [3]) [mm] | inhibition zone (IZ) (Staphylococcus aureus [4]) [mm]
CC[C@H]1O[C@@H]2[C@@H](/C=C\C/C=C\CCCCC(=O)O)[C@H]1C[C@H]2Cl | 0.43 | 0.4 | – | –
CC[C@@H]1OC(=O)CCCC/C=C\C/C=C\[C@H]2[C@H]1C[C@@H]1O[C@H]21 [ECKLONIALACTONE A] | 0.3 | 0.41 | – | –
CC[C@H](Cl)[C@@H]1C[C@@H]2O[C@@H]2[C@H]1/C=C\C/C=C\CCCCC(=O)O [EGREGIACHLORIDE A] | 0.35 | 0.47 | – | –
CC[C@@H]1OC(=O)CCCC/C=C\C/C=C\[C@@H]2[C@@H](O)[C@H](Cl)C[C@H]21 [EISENIACHLORIDE A] | 0.36 | 0.38 | – | –
CC[C@@H]1OC(=O)CCCCCCC/C=C\[C@@H]2[C@@H](O)[C@H](Cl)C[C@H]21 [EISENIACHLORIDE B] | 0.31 | 0.53 | – | –
CC[C@@H]1OC(=O)CCC/C=C\C/C=C\C/C=C\[C@@H]2[C@@H](O)[C@H](Cl)C[C@H]21 [EISENIACHLORIDE C] | 0.29 | 0.34 | – | –
CC[C@@H]1OC(=O)CCCCCCC/C=C\[C@@H]2[C@@H](O)[C@H](I)C[C@H]21 [EISENIAIODIDE B] | 0.28 | 0.47 | – | –
CN[C@H](CC(C)C)C(=O)N[C@H]1C(=O)N[C@@H](CC(N)=O)C(=O)N[C@H]2C(=O)N[C@H]3C(=O)N[C@H](C(=O)N[C@H](C(=O)O)c4cc(O)cc(O)c4-c4cc3ccc4O)[C@H](O)c3ccc(c(Cl)c3)Oc3cc2cc(c3O[C@@H]2O[C@H](CO)[C@@H](O)[C@H](O)[C@H]2O[C@H]2C[C@](C)(N)[C@H](O)[C@H](C)O2)Oc2ccc(cc2Cl)[C@H]1O [VANCOMYCIN] | 1 | 1 | 26.8 | 34.6

Reference: ChEMBL document CHEMBL1147230, “Novel oxylipin metabolites from the brown alga Eisenia bicyclis” (2003)
